Reference: ChEMBL document CHEMBL3351339, “Delineation of the role of glycosylation in the cytotoxic properties of quercetin using novel assays in living vertebrates” (J Nat Prod, 2014)
Calls of active or inactive are those of the source. The calls are words filed in the database; no cut-off is given here.

How the values were obtained:
HCT-116 [1] = assay: Cytotoxicity against human HCT116 cells at 1.25 to 20 uM after 96 hrs by MTT assay; type: functional, cell-based
Method in brief: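 HCT116 cells in DMEM with 10% FBS, seeded at 4 × 10^3 per well and left overnight at 37 °C. Treated in 1% FBS–DMEM for 96 h, then MTT for 3 h. Formazan dissolved in DMSO, absorbance read at 570 nm. DMSO vehicle control. Two independent assays, mean ± SD.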

Cancer cell lines [2] = assay: Antitumor activity against human HCT116 cells xenografted in 48 hpf zebrafish embryo assessed as inhibition of cancer cell proliferation at 80 uM treated for 4 days; type: functional, cell-based
Method in brief: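 HCT116 cells labelled with 2 μg/mL DiI were injected into the yolk sac of 48 hpf embryos. Embryos were held singly in E3 without methylene blue with compound (80 μM), 10 μM API-H7 as positive control or DMSO, at 31 °C for 96 h, 8 per group. Larvae were dissociated with collagenase/dispase for 2 h at 37 °C, fixed in paraformaldehyde, and fluorescent cells counted by microscopy. Two independent assays.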

HCT-116 [3] = assay: Induction of apoptosis in human HCT116 cells assessed as PARP cleavage at 20 uM after 72 hrs by immunoblotting; type: functional, cell-based
Method in brief: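 HCT116 cells were treated with 20 μM compound for 72 h and lysed in ice-cold buffer with PMSF and protease inhibitors. Protein in the cleared supernatant was measured by BCA, and PARP cleavage was detected by western blot with actin as reference.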

Danio rerio [4] = species: Danio rerio; assay: Teratogenic effect in zebrafish assessed as delayed hatching at 160 uM after 72 hrs by microscopy; type: organism-based; details: in vivo
Method in brief: (§1)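 Fertilized eggs were exposed from the eight-cell stage, 8 per well, at 31 °C for 72 h. Development, malformations and survival were then recorded by microscopy.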

Danio rerio [5] = species: Danio rerio; assay: Teratogenic effect in zebrafish assessed as skeletal deformities at 160 uM after 72 hrs by microscopy; type: organism-based; details: in vivo; method in brief: as §1
Danio rerio [6] = species: Danio rerio; assay: Teratogenic effect in zebrafish assessed as abnormal heart at 160 uM after 72 hrs by microscopy; type: organism-based; details: in vivo; method in brief: as §1
Danio rerio [7] = species: Danio rerio; assay: Teratogenic effect in zebrafish assessed as abnormal head at 160 uM after 72 hrs by microscopy; type: organism-based; details: in vivo; method in brief: as §1
Danio rerio [8] = species: Danio rerio; assay: Teratogenic effect in zebrafish assessed as slow heartbeat at 160 uM after 72 hrs by microscopy; type: organism-based; details: in vivo; method in brief: as §1
Danio rerio [9] = assay: Teratogenic effect in zebrafish assessed as heart sac edema at 160 uM after 72 hrs by microscopy; type: organism-based; details: in vivo; method in brief: as §1
Danio rerio [10] = species: Danio rerio; assay: Teratogenic effect in zebrafish assessed as abnormal development of yolk sac at 160 uM after 72 hrs by microscopy; type: toxicity, organism-based; details: in vivo; method in brief: as §1
Danio rerio [11] = species: Danio rerio; assay: Teratogenic effect in zebrafish assessed as developmental toxicity at 40 to 80 uM after 72 hrs by microscopy; type: organism-based; details: in vivo; method in brief: as §1
Cancer cell lines [12] = assay: Antitumor activity against human HCT116 cells xenografted in 48 hpf zebrafish embryo assessed as inhibition of cancer cell proliferation compound treated for 4 days; type: functional, cell-based
beta-glucosidase = assay: (§2) Drug metabolism assessed as zebrafish intestinal beta-glucosidase-mediated deglycosylation of compound at 80 uM after 2.5 hrs by resorufin-beta-D-glucopyranoside-based fluorescence assay; type: ADME, Danio rerio; details: zebrafish intestinal beta-glucosidase, probe resorufin-beta-D-glucopyranoside, read-out: Drug metabolism
Method in brief: (§3)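 Larvae at 7 dpf (24 per well) were incubated in E3 without methylene blue with Res-β-Glc probe at 400 μM, with or without 80 μM compound, for 2.5 h at 31 °C, then washed. Larvae showing reduced fluorescence against probe-alone larvae were counted by microscopy (n = 3, SD). Lysates were also read at ex 570/em 610 nm.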

[13] = Drug metabolism assessed as zebrafish intestinal beta-glucosidase-mediated formation of quercetin after 2.5 hrs by resorufin-beta-D-glucopyranoside-based fluorescence assay; type: ADME, Danio rerio; method in brief: as §3
[14] = Drug metabolism assessed as zebrafish intestinal beta-glucosidase-mediated formation of quercetin at 80 uM after 2.5 hrs by resorufin-beta-D-glucopyranoside-based fluorescence assay; type: ADME, Danio rerio; method in brief: as §3
[15] = as §2; type: ADME, Danio rerio; details: 2.5 h, 80 µM; method in brief: as §3

Row | SMILES | Activity (HCT-116 [1]) | Activity (Cancer cell lines [2]) | Activity (HCT-116 [3]) | Activity (Danio rerio [4]) | Activity (Danio rerio [5]) | Activity (Danio rerio [6]) | Activity (Danio rerio [7]) | Activity (Danio rerio [8]) | Activity (Danio rerio [9]) | Activity (Danio rerio [10]) | Activity (Danio rerio [11]) | Activity (Cancer cell lines [12]) | metabolised at 2.5 h, 80 µM (beta-glucosidase) [%] | Drug metabolism [13] | Drug metabolism [14] | Drug metabolism [15]
1 | C[C@@H]1O[C@@H](Oc2c(-c3ccc(O)c(O)c3)oc3cc(O)cc(O)c3c2=O)[C@H](O)[C@H](O)[C@H]1O | Active | inactive |  |  |  |  |  |  |  |  |  |  |  |  |  | 
2 | O=c1c(O[C@@H]2O[C@H](CO)[C@H](O)[C@H](O)[C@H]2O)c(-c2ccc(O)c(O)c2)oc2cc(O)cc(O)c12 | Active | inactive |  |  |  |  |  |  |  |  |  |  |  |  |  | 
3 | O=c1c(O[C@@H]2O[C@H](CO)[C@@H](O)[C@H](O)[C@H]2O)c(-c2ccc(O)c(O)c2)oc2cc(O)cc(O)c12 [ISOQUERCETIN] | Active | Active | Active | Non-toxic | Non-toxic | Non-toxic | Non-toxic | Non-toxic | Non-toxic | Non-toxic | Non-toxic | Dose-dependent effect | 57 | Dose-dependent effect | metabolite_detected | 
4 | O=c1c(O)c(-c2ccc(O)c(O)c2)oc2cc(O)cc(O)c12 [QUERCETIN] | Active | Active | Active | Non-toxic | Non-toxic | Non-toxic | Non-toxic | Non-toxic | Non-toxic | Non-toxic | Non-toxic |  |  |  |  | metabolite_notdetected
5 | O=c1c(O)c(-c2ccc(O[C@@H]3O[C@H](CO)[C@@H](O)[C@H](O)[C@H]3O)c(O)c2)oc2cc(O)cc(O)c12 [SPIRAEOSIDE] | Active | inactive | Active | 31.25% | 31.25% | 31.25% | 31.25% | 31.25% | 31.25% | 31.25% | Non-toxic |  | 45 |  |  | 
